Assay outcomes: PubChem, The Scripps Research Institute Molecular Screening Center
M4 antag – human M4 muscarinic receptor antagonists, primary screen, CHO cells, Fluo-8 calcium fluorescence. 360,000 tested, 0.73% active. inhibition, % at 3 µM. AID 624125, 2012. Muscarinic acetylcholine receptor M4 (Homo sapiens), P08173. CHO-hM4 cells, ACh EC80;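 active = inhibition above its plate's cutoff, the mean inhibition of sample wells plus 3 SD, cut at about 27% in these data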;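 note: 0% = acetylcholine EC80 with DMSO and 100% = DMSO without agonist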
Target sequence (P08173 whole entry, looked up): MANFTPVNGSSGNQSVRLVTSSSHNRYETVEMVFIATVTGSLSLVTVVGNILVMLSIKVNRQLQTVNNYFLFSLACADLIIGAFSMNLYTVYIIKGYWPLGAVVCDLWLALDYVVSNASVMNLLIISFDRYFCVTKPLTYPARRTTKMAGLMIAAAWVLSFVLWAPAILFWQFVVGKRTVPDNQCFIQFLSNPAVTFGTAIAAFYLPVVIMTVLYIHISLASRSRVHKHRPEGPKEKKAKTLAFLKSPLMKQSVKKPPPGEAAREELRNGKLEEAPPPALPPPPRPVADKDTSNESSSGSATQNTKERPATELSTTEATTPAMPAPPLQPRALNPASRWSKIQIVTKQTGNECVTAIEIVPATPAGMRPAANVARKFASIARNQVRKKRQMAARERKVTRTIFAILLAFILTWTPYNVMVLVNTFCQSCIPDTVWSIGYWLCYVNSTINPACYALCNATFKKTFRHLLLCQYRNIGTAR
CHRM4 PAM – human M4 muscarinic receptor positive allosteric modulators, primary screen, CHO-K1 cells, Fluo-8 calcium fluorescence; 360,000 tested, 0.4% active; activation, % at 3 µM; CHO-K1 hM4/Gqi5, ACh EC20; 0% = ACh EC20, 100% = maximal ACh; Muscarinic acetylcholine receptor M4 (Homo sapiens), P08173;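 active = activation above its plate's cutoff, the mean activation of sample wells plus 3 SD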
M5 PAM – human M5 muscarinic receptor positive allosteric modulators, primary screen, CHO-K1 cells, Fluo-8 calcium fluorescence; activation, % at 3 µM; CHO-K1 hM5, ACh EC20 PAM; 0% = ACh EC20, 100% = ACh EC100; 360,000 tested, 0.3% active;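 active = activation above the run cutoff, the mean activation of all test compounds plus 3 SD, cut at about 18% in these data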
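Assay system: CHO-K1 hM5 cells / Incubation: Fluo-8 loading 80 min at 37 °C plus 30 min room temperature / Technique: Fluo-8 calcium dye fluorescence, kinetic read / Repeats: single replicate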
CHRM5 antagonist – human M5 muscarinic receptor antagonists, primary screen, CHO cells, Fluo-8 calcium fluorescence. Muscarinic acetylcholine receptor M5 (Homo sapiens), P08912. CHO-hM5 cells, ACh EC80. inhibition, % at 3 µM. 360,000 tested, 0.59% active;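 active = inhibition above a per-plate cutoff, the mean of that plate's test compounds plus 3 SD, cut at about 27% in these data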;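 note: 0% = acetylcholine EC80 with DMSO and 100% = DMSO without agonist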
CHRM4 agonist – human M4 muscarinic receptor agonists, primary screen, CHO-K1 cells, Fluo-8 calcium fluorescence; Muscarinic acetylcholine receptor M4 (Homo sapiens), P08173; CHO-K1 hM4/Gqi5; vehicle 0%, full acetylcholine response 100%; activation, % at 3 µM; 360,000 tested, 0.14% active; AID 624127, 2012;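 active = activation above the run mean over all test wells plus 3 SD, cut at about 32% in these data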;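 note: peak over basal fluorescence ratio per well then scaled between controls; 0% = DMSO wells and 100% = acetylcholine at EC100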
M5 ag – human M5 muscarinic receptor agonists, primary screen, CHO-K1 cells, Fluo-8 calcium fluorescence. activation, % at 3 µM. AID 624037, 2012. CHO-K1 hM5 cells; 0% DMSO wells, 100% maximal acetylcholine response. 360,000 tested, 0.19% active. Muscarinic acetylcholine receptor M5 (Homo sapiens), P08912;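 active = activation above the run's mean over test compounds plus 3 SD, cut at about 23% in these data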;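 note: signal is peak over basal fluorescence ratio across the kinetic read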
Active calls of the source: *. A selection: hits, their analogues and other compounds. The true share with any hit is near 1.8%.

`CC(=O)c1ccc(N2CCN(C(=O)C3(S(=O)(=O)c4ccc(Cl)cc4)CC3)CC2)cc1` gave M4 antag 0, CHRM4 PAM -5, M5 PAM -7, CHRM5 antagonist -4, CHRM4 agonist 7 and M5 ag 3.
Screening CCNC(=O)CCSc1nnc(-c2ccncc2)o1 returned M4 antag 3, CHRM4 PAM 24*, M5 PAM 6, CHRM5 antagonist 13, CHRM4 agonist 0 and M5 ag -1.
`O=C(Nc1ccccc1C(=O)O)c1cc(S(=O)(=O)N2CCOCC2)c(Br)s1` gave M4 antag -8, CHRM4 PAM 16*, M5 PAM 18*, CHRM5 antagonist -13, CHRM4 agonist -1 and M5 ag 1.
`COc1ccc(CCNc2nc(C)nc3c2oc2ccccc23)cc1OC` gave M4 antag 23, CHRM4 PAM -17, M5 PAM -21, CHRM5 antagonist 33*, CHRM4 agonist 21 and M5 ag 7.
Screening COc1cccc(C(=O)N/N=C2/SCC(=O)N2CCc2ccc(OC)c(OC)c2)c1 returned M4 antag 8, CHRM4 PAM -5, M5 PAM -3, CHRM5 antagonist -4, CHRM4 agonist 4 and M5 ag 2.
For COc1ccc(S(=O)(=O)N2CCN=C2SCc2cccc(F)c2)cc1 the results were M4 antag -1, CHRM4 PAM -4, M5 PAM 6, CHRM5 antagonist -2, CHRM4 agonist 0 and M5 ag -6.
For CCNc1nc(NC(C)(C)C)nc(N2CCCCC2)n1 the results were M4 antag 45*, CHRM4 PAM -21, M5 PAM -22, CHRM5 antagonist 61*, CHRM4 agonist 2 and M5 ag -10.
For CN(c1ccc(Cl)cc1)c1cc2c(c3c1ccn3C)C1CCC2O1 (stereo not given) the results were M4 antag -12, CHRM4 PAM -4, M5 PAM -3, CHRM5 antagonist -1, CHRM4 agonist -1 and M5 ag 0.
N=c1c2ccccc2nc2n1CCCCCCCCCCC2 was read as M4 antag 23, CHRM4 PAM -9, M5 PAM -28, CHRM5 antagonist 16, CHRM4 agonist 34* and M5 ag 4.
For O=C1Nc2ccc(Br)cc2C12NNc1ccccc1O2 (stereo not given) the results were M4 antag 21, CHRM4 PAM -6, M5 PAM -13, CHRM5 antagonist 31*, CHRM4 agonist 24 and M5 ag 22.
For CC(C)(O)C#Cc1ccc(CN2CCN(C3CCCC3)C(CCO)C2)cc1 (stereo not given) the results were M4 antag 28*, CHRM4 PAM -44, M5 PAM 7, CHRM5 antagonist -2, CHRM4 agonist 1 and M5 ag -15.
N#C/C(=C\c1ccc(Sc2nc3ccccc3[nH]2)o1)c1ccccc1 was read as M4 antag 8, CHRM4 PAM -10, M5 PAM -13, CHRM5 antagonist 14, CHRM4 agonist 10 and M5 ag 2.
`Cn1nc(C(C)(C)C)cc1C(=O)NCc1cc(F)cc2c1OCOC2` gave M4 antag 23, CHRM4 PAM -12, M5 PAM -28, CHRM5 antagonist 29*, CHRM4 agonist 20 and M5 ag 7.
Screening O=C(CCNC(=O)c1ccc(Cl)cc1)Nc1cccc(S(=O)(=O)N2CCCCCC2)c1 returned M4 antag -9, CHRM4 PAM 6, M5 PAM 1, CHRM5 antagonist 1, CHRM4 agonist 12 and M5 ag 1.
Cn1c(N)c(C(=O)COC(=O)Cc2ccsc2)c(=O)n(C)c1=O was read as M4 antag 3, CHRM4 PAM 22*, M5 PAM 7, CHRM5 antagonist -4, CHRM4 agonist 3 and M5 ag 0.
`COc1ccc(NC2c3ccccc3C(=O)N2c2ccccn2)cc1Cl` (stereo not given) gave M4 antag 79*, CHRM4 PAM -15, M5 PAM -16, CHRM5 antagonist 8, CHRM4 agonist 1 and M5 ag -3.
CCCCCCN1Cc2ccccc2C1 was read as M4 antag 2, CHRM4 PAM -7, M5 PAM -2, CHRM5 antagonist 7, CHRM4 agonist 0 and M5 ag -8.
`Cc1ccc(NC(=O)c2cc([N+](=O)[O-])ccc2N2CCOCC2)cc1S(=O)(=O)N(C)C` gave M4 antag 49*, CHRM4 PAM -44, M5 PAM 1, CHRM5 antagonist -2, CHRM4 agonist 6 and M5 ag -16.
Screening CC(C)(C)C(=O)c1sc2nc(-c3cccs3)cc(C(F)(F)F)c2c1N returned M4 antag 9, CHRM4 PAM -1, M5 PAM 6, CHRM5 antagonist -9, CHRM4 agonist 1 and M5 ag 0.
Screening O=C(CN1CCCCCC1)N1c2ccccc2Sc2ccccc21 returned M4 antag 94*, CHRM4 PAM -22, M5 PAM -34, CHRM5 antagonist 94*, CHRM4 agonist -1 and M5 ag -14.
`CCCc1c(C(=O)N/N=C/C(C)=C/c2ccco2)nnn1-c1nonc1N` gave M4 antag -7, CHRM4 PAM 8, M5 PAM 2, CHRM5 antagonist 3, CHRM4 agonist 2 and M5 ag -2.
For CCOC(=O)CSc1nc(-c2ccccc2)nc2ccc(F)cc12 the results were M4 antag 8, CHRM4 PAM 28*, M5 PAM 4, CHRM5 antagonist -7, CHRM4 agonist 1 and M5 ag 3.
Screening CCN(CC(=O)NCc1cccs1)C(=O)c1cccc(S(=O)(=O)NCc2ccccc2)c1 returned M4 antag 4, CHRM4 PAM -1, M5 PAM 7, CHRM5 antagonist 2, CHRM4 agonist 1 and M5 ag 0.
Screening COc1ccc(S(=O)(=O)c2c(O)c3ccc(C(=O)Nc4ccc(F)cc4F)cc3[nH]c2=O)cc1 returned M4 antag 4, CHRM4 PAM 1, M5 PAM -3, CHRM5 antagonist -2, CHRM4 agonist 0 and M5 ag -3.
`Cc1ccc(C(=O)N2CCN(c3ccc([N+](=O)[O-])c(NCc4ccco4)c3)CC2)cc1` gave M4 antag -17, CHRM4 PAM 31*, M5 PAM -1, CHRM5 antagonist -10, CHRM4 agonist -2 and M5 ag -11.
CC1(C(=O)NS(=O)(=O)c2ccc(C#N)cc2)CCN1C(=O)CC1CCCCC1 (stereo not given) was read as M4 antag 3, CHRM4 PAM 0, M5 PAM 1, CHRM5 antagonist 0, CHRM4 agonist 0 and M5 ag -1.
